# Reference: ChEMBL document CHEMBL1133909, “Piperazine-based CCR5 antagonists as HIV-1 inhibitors. I: 2(S)-methyl piperazine as a key pharmacophore element” (Bioorg Med Chem Lett, 2001)
# pIC50, pKi: −log10 of the molar value.
# Assays:
# [1] = biological target: T1, C-C chemokine receptor type 5 (Homo sapiens, UniProt P51681); experiment: Inhibition of [125I]-labeled RANTES binding to C-C chemokine receptor type 5
# In short: (§1)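 Membranes from CHO cells expressing CCR5 incubated 1 h with 125I-RANTES, with or without compound. Counts averaged. IC50 taken as the amount inhibiting 50% of total 125I-RANTES binding. Ki derived from the binding data. Standard error 10%; assay-to-assay variability 2–3 fold.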
# [2] = biological target: T2, Muscarinic acetylcholine receptor M2 (Homo sapiens, UniProt P08172); experiment: Affinity for Muscarinic acetylcholine receptor M2
# T2 sequence (P08172 whole entry): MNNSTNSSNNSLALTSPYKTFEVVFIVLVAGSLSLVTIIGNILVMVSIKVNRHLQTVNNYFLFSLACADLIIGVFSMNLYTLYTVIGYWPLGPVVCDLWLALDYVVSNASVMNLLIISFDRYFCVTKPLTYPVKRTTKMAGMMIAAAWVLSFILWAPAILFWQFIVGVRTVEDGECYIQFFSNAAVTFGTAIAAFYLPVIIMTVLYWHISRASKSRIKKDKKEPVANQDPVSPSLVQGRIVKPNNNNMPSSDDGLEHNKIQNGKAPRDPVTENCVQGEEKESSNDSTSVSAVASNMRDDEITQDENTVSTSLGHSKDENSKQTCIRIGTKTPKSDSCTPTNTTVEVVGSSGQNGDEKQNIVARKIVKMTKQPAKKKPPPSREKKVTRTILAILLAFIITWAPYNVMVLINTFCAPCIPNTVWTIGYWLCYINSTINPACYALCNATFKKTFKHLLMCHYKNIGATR
# [3] = Antiviral activity was measured as inhibition of the growth of primary HIV-1 isolate (US-1) in human peripheral blood mononuclear cells; type: functional
# [4] = biological target: T1, C-C chemokine receptor type 5; experiment: Ability to inhibit [125I]-labeled RANTES binding to C-C chemokine receptor type 5; in short: as §1
# [5] = biological target: T1, C-C chemokine receptor type 5; experiment: Ability to inhibit [125I]-labeled RANTES binding to C-C chemokine receptor type 5 expressed in membrane preparation of CHO cells; type: cell membranes; in short: as §1
# T1 sequence (P51681 whole entry): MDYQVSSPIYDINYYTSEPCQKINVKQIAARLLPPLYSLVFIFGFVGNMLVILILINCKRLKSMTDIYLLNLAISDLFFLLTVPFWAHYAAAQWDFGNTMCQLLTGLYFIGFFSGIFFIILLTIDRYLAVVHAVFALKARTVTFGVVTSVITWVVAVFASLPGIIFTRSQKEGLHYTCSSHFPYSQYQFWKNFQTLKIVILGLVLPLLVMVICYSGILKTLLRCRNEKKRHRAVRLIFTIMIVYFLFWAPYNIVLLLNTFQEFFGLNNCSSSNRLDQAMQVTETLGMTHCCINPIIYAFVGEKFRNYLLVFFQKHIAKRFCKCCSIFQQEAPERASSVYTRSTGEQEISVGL
pKi [1],pKi [2],pKi [5],SMILES,pIC50 [3],pIC50 [4]
7.74,6.12,–,Cc1cccc(C)c1C(=O)N1CCC(N2CCN([C@@H](C)c3ccc(Cc4ccc5c(c4)OCO5)cc3)[C@@H](C)C2)CC1,8.10,–
7.31,6.57,–,C[C@H]1CN(C2CCN(C(=O)c3c(Cl)cccc3Cl)CC2)CCN1[C@@H](C)c1ccc(S(=O)(=O)c2ccc3c(c2)OCO3)cc1,–,–
6.45,6.30,–,Cc1cccc(C)c1C(=O)N1CCC(N2CCN(Cc3ccc(Cc4ccc5c(c4)OCO5)cc3)CC2)CC1,–,–
6.64,6.45,–,C[C@H]1CN(C2CCN(C(=O)c3c(F)cccc3F)CC2)CCN1[C@@H](C)c1ccc(S(=O)(=O)c2ccc3c(c2)OCO3)cc1,–,–
6.35,9.00,–,Cc1cccc(C)c1C(=O)N1CCC(N2CCN([C@@H](C)c3ccc(S(=O)(=O)c4ccc5c(c4)OCO5)cc3)CC2)CC1,–,–
7.49,7.00,–,C[C@H]1CN(C2CCN(C(=O)c3c(N)cccc3Cl)CC2)CCN1[C@@H](C)c1ccc(S(=O)(=O)c2ccc3c(c2)OCO3)cc1,–,–
–,7.00,7.51,Cc1cccc(N)c1C(=O)N1CCC(N2CCN([C@@H](C)c3ccc(S(=O)(=O)c4ccc5c(c4)OCO5)cc3)[C@@H](C)C2)CC1,–,–
–,7.46,–,Cc1ccccc1C(=O)N1CCC(N2CCN([C@@H](C)c3ccc(Cc4ccc5c(c4)OCO5)cc3)[C@@H](C)C2)CC1,–,7.05

# Continued, molecule first:
SMILES,pKi [1],pKi [2],pKi [5],pIC50 [3],pIC50 [4]
Cc1cccc(C)c1C(=O)N1CCC(N2CCN([C@@H](C)c3ccc(S(=O)(=O)c4ccc5c(c4)OCO5)cc3)[C@H](C)C2)CC1,–,9.10,–,–,6.36
Cc1cccc(C)c1C(=O)N1CCC(N2CCN([C@@H](C)c3ccc(Cc4cccc(Cl)c4)cc3)[C@@H](C)C2)CC1,7.35,< 5.85,–,–,–
Cc1cccc(C)c1C(=O)N1CCC(N2CCN(Cc3ccc(Cc4ccc5c(c4)OCO5)cc3)[C@@H](C)C2)CC1,7.36,< 7.40,–,–,–
Cc1cccc(C)c1C(=O)N1CCC(N2CCN(Cc3ccc(S(=O)(=O)c4ccc5c(c4)OCO5)cc3)CC2)CC1,< 5.89,7.51,–,–,–
Cc1cccc(C)c1C(=O)N1CCC(N2CCN(Cc3ccc(S(=O)(=O)c4ccc5c(c4)OCO5)cc3)[C@@H](C)C2)CC1,7.13,< 7.40,–,–,–
Cc1cccc(C)c1C(=O)N1CCC(N2CCN([C@@H](C)c3ccc(S(=O)(=O)c4ccc5c(c4)OCO5)cc3)[C@@H](C)C2)CC1,7.55,6.31,–,–,–
